Experiments:
Test in all cases: isothermal titration calorimetry
Format in all cases: binding
ScRR1 [1] = molecular target: T1, ScRR1 (Saccharomyces cerevisiae, UniProt P21524)
T1 sequence (P21524 1-888): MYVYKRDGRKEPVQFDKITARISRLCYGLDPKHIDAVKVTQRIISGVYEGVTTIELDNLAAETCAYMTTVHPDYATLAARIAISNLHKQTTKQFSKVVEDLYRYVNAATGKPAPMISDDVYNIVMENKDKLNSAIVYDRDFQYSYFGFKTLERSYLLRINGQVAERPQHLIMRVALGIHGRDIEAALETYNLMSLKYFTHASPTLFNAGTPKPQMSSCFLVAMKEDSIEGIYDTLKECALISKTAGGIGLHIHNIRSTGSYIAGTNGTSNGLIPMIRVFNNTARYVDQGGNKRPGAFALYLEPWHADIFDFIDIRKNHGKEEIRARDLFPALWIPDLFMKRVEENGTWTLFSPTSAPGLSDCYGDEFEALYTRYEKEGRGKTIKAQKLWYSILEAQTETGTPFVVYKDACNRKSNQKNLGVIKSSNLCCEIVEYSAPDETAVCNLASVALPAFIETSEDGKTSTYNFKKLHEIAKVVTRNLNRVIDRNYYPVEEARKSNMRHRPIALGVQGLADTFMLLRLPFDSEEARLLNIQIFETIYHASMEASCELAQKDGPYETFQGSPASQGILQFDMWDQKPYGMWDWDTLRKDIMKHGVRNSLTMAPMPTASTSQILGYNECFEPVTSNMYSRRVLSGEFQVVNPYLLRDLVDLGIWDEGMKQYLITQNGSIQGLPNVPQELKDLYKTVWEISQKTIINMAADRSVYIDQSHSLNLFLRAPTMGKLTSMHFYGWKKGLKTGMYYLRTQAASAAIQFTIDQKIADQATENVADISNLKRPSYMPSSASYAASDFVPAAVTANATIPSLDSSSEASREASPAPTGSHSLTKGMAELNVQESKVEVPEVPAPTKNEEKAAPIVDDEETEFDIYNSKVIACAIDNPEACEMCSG
Method in brief: (§1)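 Yeast RR1 (wild type or loop 2 mutant) in the ITC cell at 25 °C, in 50 mM Hepes pH 7.0 with 5 mM MgCl₂, 5 mM DTT and 5% glycerol (20 µM protein for wild type). Titrant was 0.5 mM dGTP. For ADP binding the protein was pre-saturated with dGTP (500 µM); for CDP binding it was pre-saturated with AMPPNP. Blank-corrected heats were fitted to a one-site model, and Kd was taken from the association constant.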

ScRR1 [2] = molecular target: ScRR1 (Saccharomyces cerevisiae, UniProt P21524, Q288A)
Method in brief: as §1

ScRR1 [3] = molecular target: ScRR1 (Saccharomyces cerevisiae, UniProt P21524, R293A)
Method in brief: as §1

Chain of ScRR1 (Saccharomyces cerevisiae, UniProt P21524, R293A) (P21524 whole entry R293A): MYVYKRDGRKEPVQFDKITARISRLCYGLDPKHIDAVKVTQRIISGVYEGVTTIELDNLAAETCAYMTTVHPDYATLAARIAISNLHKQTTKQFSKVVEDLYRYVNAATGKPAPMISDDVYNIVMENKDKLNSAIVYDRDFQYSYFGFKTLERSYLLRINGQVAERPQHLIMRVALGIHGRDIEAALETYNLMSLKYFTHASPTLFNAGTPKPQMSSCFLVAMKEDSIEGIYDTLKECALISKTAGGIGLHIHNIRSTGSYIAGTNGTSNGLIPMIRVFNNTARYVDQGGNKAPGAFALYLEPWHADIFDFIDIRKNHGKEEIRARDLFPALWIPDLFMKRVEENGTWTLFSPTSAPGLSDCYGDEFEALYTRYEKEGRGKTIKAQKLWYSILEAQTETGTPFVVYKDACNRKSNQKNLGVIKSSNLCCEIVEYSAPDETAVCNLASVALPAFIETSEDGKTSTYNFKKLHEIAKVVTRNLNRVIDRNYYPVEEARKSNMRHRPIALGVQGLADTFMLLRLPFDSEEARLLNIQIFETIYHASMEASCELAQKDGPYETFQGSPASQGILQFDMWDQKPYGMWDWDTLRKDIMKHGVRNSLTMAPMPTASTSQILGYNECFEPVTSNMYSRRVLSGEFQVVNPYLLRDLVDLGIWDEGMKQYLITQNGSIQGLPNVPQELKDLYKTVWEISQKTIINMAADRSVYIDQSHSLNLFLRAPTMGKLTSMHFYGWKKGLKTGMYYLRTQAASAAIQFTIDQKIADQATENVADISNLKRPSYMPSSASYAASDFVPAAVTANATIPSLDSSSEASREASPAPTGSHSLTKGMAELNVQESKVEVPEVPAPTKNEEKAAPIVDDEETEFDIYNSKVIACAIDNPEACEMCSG
Chain of ScRR1 (Saccharomyces cerevisiae, UniProt P21524, Q288A) (P21524 whole entry Q288A): as the sequence (P21524 whole entry R293A) above, with Q288A, A293R counted along it

For `Nc1nc2c(ncn2[C@H]2C[C@H](O)[C@@H](COP(=O)(O)OP(=O)(O)OP(=O)(O)O)O2)c(=O)[nH]1` [dGTP], the Kd (ScRR1 [1]) was 270 nM, the Kd (ScRR1 [2]) was 520 nM and the Kd (ScRR1 [3]) was 570 nM.

Reference: paper PMC3589814 (Journal of molecular biology, 2012)
